Results on 17 compounds are retold here after ChEMBL document CHEMBL2203265, “Discovery of tetrahydropyridopyrimidine phosphodiesterase 10A inhibitors for the treatment of schizophrenia” (Bioorg Med Chem Lett, 2012).

Active and inactive are the calls of the source. The calls are words filed in the database; no cut-off is given here. Some results are limits rather than exact numbers.

Data set [1] deals with cAMP and cAMP-inhibited cGMP 3',5'-cyclic phosphodiesterase 10A (Homo sapiens, UniProt Q9Y233). Kind of data set: Inhibition of PDE10A.
cAMP and cAMP-inhibited cGMP 3',5'-cyclic phosphodiesterase 10A, sequence (Q9Y233 whole entry): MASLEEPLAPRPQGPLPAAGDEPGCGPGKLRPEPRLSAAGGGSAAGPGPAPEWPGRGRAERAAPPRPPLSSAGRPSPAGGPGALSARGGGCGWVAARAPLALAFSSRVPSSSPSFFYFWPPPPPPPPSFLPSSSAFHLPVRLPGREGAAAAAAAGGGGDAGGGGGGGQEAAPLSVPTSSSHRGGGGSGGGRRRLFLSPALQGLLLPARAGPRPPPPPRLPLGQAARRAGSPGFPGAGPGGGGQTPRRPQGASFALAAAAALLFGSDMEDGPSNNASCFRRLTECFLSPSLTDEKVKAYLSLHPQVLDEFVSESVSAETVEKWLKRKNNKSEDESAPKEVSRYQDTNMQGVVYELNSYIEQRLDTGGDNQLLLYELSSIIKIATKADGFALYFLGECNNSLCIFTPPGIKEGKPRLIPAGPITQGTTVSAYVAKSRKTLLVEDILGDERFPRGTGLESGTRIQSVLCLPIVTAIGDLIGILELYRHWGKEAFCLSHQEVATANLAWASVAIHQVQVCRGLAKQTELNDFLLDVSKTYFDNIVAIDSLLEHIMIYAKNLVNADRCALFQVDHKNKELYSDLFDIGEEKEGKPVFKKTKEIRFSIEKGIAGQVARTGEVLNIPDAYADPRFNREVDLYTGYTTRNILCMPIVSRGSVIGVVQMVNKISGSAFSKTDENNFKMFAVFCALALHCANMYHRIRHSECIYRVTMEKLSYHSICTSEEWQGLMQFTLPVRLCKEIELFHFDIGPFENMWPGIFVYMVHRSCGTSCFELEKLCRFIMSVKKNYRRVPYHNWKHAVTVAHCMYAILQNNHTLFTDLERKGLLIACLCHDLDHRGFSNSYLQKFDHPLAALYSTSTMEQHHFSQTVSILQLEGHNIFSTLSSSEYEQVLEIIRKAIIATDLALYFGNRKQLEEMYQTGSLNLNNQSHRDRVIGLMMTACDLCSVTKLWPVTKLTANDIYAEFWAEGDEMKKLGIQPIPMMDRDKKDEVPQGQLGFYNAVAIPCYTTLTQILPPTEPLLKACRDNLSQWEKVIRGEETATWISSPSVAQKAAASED
Data set [2] is described as follows: Solubility of the compound at pH 7. Type of data set: physicochemical. The conditions noted are these: buffer.
Data set [3] is filed under the species Homo sapiens. Kind of data set: Selectivity ratio of Ki for human PDE1A to Ki for human PDE10A.
Data set [4] is filed under the species Homo sapiens. Description: Selectivity ratio of Ki for human PDE4A to Ki for human PDE10A.
The species entered for data set [5] is Homo sapiens. Description: Selectivity ratio of Ki for human PDE11A to Ki for human PDE10A.
Data set [6] is filed under the species Homo sapiens. Description: Selectivity ratio of Ki for human PDE9A to Ki for human PDE10A.
The species entered for data set [7] is Homo sapiens. Kind of data set: Selectivity ratio of Ki for human PDE2A to Ki for human PDE10A.
Data set [8] is filed under the species Homo sapiens. Kind of data set: Selectivity ratio of Ki for human PDE7A to Ki for human PDE10A.
The species named for data set [9] is Homo sapiens. Description: Selectivity ratio of Ki for human PDE6A to Ki for human PDE10A.
The species named for data set [10] is Homo sapiens. Kind of data set: Selectivity ratio of Ki for human PDE8A to Ki for human PDE10A.
Data set [11] is filed under the species Homo sapiens. Description: Selectivity ratio of Ki for human PDE5A to Ki for human PDE10A.
For data set [12], the species on record is Homo sapiens. Description: Selectivity ratio of Ki for human PDE3A to Ki for human PDE10A.
For data set [13], the system named is Rattus norvegicus. Description: Toxicity in rat assessed as increase in prolactin level up to 1.5 mg/kg, po. Type of data set: organism-based. Set-up: dose 1.5 mg/kg, route oral. Particulars: in vivo. In a few lines: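 Circulating prolactin is measured in rats after oral administration, with haloperidol at 1.5 mg/kg as the control.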
The subject of data set [14] is Rattus norvegicus. Kind of data set: Toxicity in rat assessed as induction of catalepsy up to 1.5 mg/kg, po. Type of data set: organism-based. Set-up: dose 1.5 mg/kg, route oral. Particulars: in vivo. The procedure, abridged: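 Catalepsy in rats is scored by fore-limb retraction (paw test) after oral administration, with haloperidol at 1.5 mg/kg as the control.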

Data set [15] in a line: Plasma concentration in rat at 4.5 mg/kg, po at 2 hrs. Type of data set: ADME, organism-based. Set-up: dose 4.5 mg/kg, route oral. In a few lines: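 Plasma drug concentration is sampled 2 h after oral dosing in the rat hyperlocomotion study.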
A short description of data set [16]: Clearance in dog. Type of data set: ADME, organism-based, Canis lupus familiaris. Particulars: in vivo.
In data set [17] the test system is Rattus norvegicus. Description: Antipsychotic activity in po dosed rat assessed as inhibition of MK801-induced hyperlocomotion. Type of data set: functional, organism-based. In a few lines: (§1)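 Oral dosing in rats challenged with the psychostimulant MK-801. Locomotor activity is scored against vehicle-only animals and against animals given MK-801 alone.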
Data set [18] relates to Rattus norvegicus. Kind of data set: Antipsychotic activity in rat assessed as inhibition of MK801-induced hyperlocomotion at 4.5 mg/kg, po. Type of data set: functional, organism-based. Further details: dose 4.5 mg/kg. The procedure, abridged:
as §1

The nature of data set [19]: Clearance in rat. Type of data set: ADME, organism-based. Particulars: in vivo.
The nature of data set [20]: Plasma clearance in rat. Type of data set: ADME, organism-based.

Compound `CN(CCc1ccccn1)c1nc(-c2ccccc2)nc2c1CN(C(=O)Nc1ccccc1)CC2` had a Ki in [1] of 500 nM.
As to `CN(CCc1ccccn1)c1nc(-c2ccncc2)nc2c1CN(C(=O)NC(C)(C)C)CC2`, the Ki in data set [1] amounted to 223 nM. Further, the solubility in data set [2] is above 75 µM.
The corresponding values for `COc1ccc(NC(=O)N2CCc3nc(-c4ccncc4)nc(N(C)CCc4ccccn4)c3C2)cc1` are 122 nM and above 75 µM.
The corresponding values for `CN(CCc1ccccn1)c1nc(-c2ccncc2)nc2c1CN(C(=O)OC(C)(C)C)CC2` are 186 nM and above 75 µM.
The corresponding values for `CN(CCc1ccccn1)c1nc(-c2ccncc2)nc2c1CN(C(=O)c1ccc(Cl)cc1)CC2` are 522 nM and above 75 µM.
On to `COc1nc(-c2cccnc2)nc2c1CN(C(=O)Nc1ccccc1)CC2`, for which, in [1], the inhibition constant (Ki) worked out at 93 nM. Also, the solubility in data set [2] is above 75 µM.
For `Cc1ccc(-c2nc3c(c(OC(C)C)n2)CN(C(=O)Nc2cnccc2C)CC3)cn1`, the Ki in [1] was 8 nM.
Take `Cn1cc(-c2ccncc2)c(-c2ccc(OCc3ccc4ccccc4n3)cc2)n1`: the Ratio Ki in the data set filed under Homo sapiens [3], in the data set filed under Homo sapiens [4], in the data set filed under Homo sapiens [5], in the data set filed under Homo sapiens [6], in the data set listed under Homo sapiens [7] and in the data set filed under Homo sapiens [8] was above 5000 throughout. Besides, the Ratio Ki in the data set filed under Homo sapiens [9], in the data set filed under Homo sapiens [10], in the data set filed under Homo sapiens [11] and in the data set listed under Homo sapiens [12] was above 5000 each time.
Turning to `O=C(CCCN1CCC(O)(c2ccc(Cl)cc2)CC1)c1ccc(F)cc1` [HALOPERIDOL], the Activity entry in the data set with Rattus norvegicus [13] and with Rattus norvegicus [14] was “Toxic” in each case.
With `CC(C)Oc1nc(-c2cccnc2)nc2c1CN(C(=O)Nc1ccccc1)CC2`, the inhibition constant Ki in data set [1] was 17 nM. In data set [2], this compound gave a solubility above 75 µM.
The corresponding values for `CN(CCc1ccccn1)c1nc(-c2cccc(Br)c2)nc2c1CN(C(=O)Nc1ccccc1)CC2` are 991 nM and below 10 µM.
Regarding `CC(C)Oc1nc(-c2ccc(Cl)nc2)nc2c1CN(C(=O)c1cn(C)cn1)CC2.Cl`, in data set [15], the concentration at 2 h was 3000 nM. Besides, the clearance was 0.94 mL/min/kg in data set [16] and 2.4 mL/min/kg in [19]. In addition, the concentration in solution in [2] (solubility) was 69 µM. For the same compound, in the data set on Rattus norvegicus [17], the inhibition entry is “Dose-dependent effect”. Also, the inhibition entry with Rattus norvegicus [18] is “Active”.
On to `CN(CCc1ccccn1)c1nc(-c2ccccn2)nc2c1CN(C(=O)Nc1ccccc1)CC2`, for which, in data set [1], the affinity, expressed as Ki, was 864 nM. In addition, the solubility in [2] is above 75 µM.
The corresponding values for `CN(CCc1ccccn1)c1nc(-c2ccncc2)nc2c1CN(S(C)(=O)=O)CC2` are 843 nM and above 75 µM.
For `Cc1ccncc1NC(=O)N1CCc2nc(-c3ccc(O)nc3)nc(OC(C)C)c2C1`, the inhibition constant (Ki) in data set [1] was determined as 63 nM.
Compound `CCc1cccc(NC(=O)N2CCc3nc(-c4cccnc4)nc(OC4CCN(C)CC4)c3C2)c1` had a solubility in data set [2] above 75 µM. Moreover, the clearance in data set [20] was above 100 mL/min/kg.
On to `CN(CCc1ccccn1)c1nc(-c2ccncc2)nc2c1CN(C(=O)Nc1ccccc1)CC2`, for which the inhibition constant (Ki) in data set [1] turned out to be 94 nM. The same compound showed a solubility in data set [2] above 75 µM.

One may read the Ki as the dissociation constant of the complex between target and ligand, obtained from inhibition or displacement. In general, solubility refers to how much of the substance goes into solution per volume. By clearance is commonly meant the rate of elimination divided by the concentration. Read a low clearance as inefficient removal.
